{
  "source": "ChEMBL document CHEMBL3817823",
  "about": "(J Med Chem, 2016)",
  "key": {"[1]": {"test_system": "Hepatocyte", "experiment": "Clearance in rat hepatocytes at 1 uM measured up to 90 mins by LC-MS/MS analysis", "type": "ADME, cell-based"}, "[2]": {"test_system": "Mus musculus", "experiment": "In vivo inhibition of SMYD2 expressed in human KYSE-150 cells xenografted in BALB/c nude mouse assessed as suppression of AHNAK methylation at 30 to 100 mg/kg, po administered qd for 3 days by dot-blot analysis", "type": "functional, organism-based", "method_in_brief": "(§1)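 Mice with subcutaneous KYSE-150 tumor xenografts dosed orally once daily for 3 days (vehicle PEG 400/water 8:2), n = 12 per group; tumors then harvested and AHNAK methylation measured ex vivo by dot blot with SY46 antibody; group means ± SD, Student's t test versus vehicle.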"}, "[3]": {"molecular_target": "Histone-lysine N-methyltransferase EHMT2 (Homo sapiens) (UniProt Q96KQ7)", "sequence (Q96KQ7 whole entry)": "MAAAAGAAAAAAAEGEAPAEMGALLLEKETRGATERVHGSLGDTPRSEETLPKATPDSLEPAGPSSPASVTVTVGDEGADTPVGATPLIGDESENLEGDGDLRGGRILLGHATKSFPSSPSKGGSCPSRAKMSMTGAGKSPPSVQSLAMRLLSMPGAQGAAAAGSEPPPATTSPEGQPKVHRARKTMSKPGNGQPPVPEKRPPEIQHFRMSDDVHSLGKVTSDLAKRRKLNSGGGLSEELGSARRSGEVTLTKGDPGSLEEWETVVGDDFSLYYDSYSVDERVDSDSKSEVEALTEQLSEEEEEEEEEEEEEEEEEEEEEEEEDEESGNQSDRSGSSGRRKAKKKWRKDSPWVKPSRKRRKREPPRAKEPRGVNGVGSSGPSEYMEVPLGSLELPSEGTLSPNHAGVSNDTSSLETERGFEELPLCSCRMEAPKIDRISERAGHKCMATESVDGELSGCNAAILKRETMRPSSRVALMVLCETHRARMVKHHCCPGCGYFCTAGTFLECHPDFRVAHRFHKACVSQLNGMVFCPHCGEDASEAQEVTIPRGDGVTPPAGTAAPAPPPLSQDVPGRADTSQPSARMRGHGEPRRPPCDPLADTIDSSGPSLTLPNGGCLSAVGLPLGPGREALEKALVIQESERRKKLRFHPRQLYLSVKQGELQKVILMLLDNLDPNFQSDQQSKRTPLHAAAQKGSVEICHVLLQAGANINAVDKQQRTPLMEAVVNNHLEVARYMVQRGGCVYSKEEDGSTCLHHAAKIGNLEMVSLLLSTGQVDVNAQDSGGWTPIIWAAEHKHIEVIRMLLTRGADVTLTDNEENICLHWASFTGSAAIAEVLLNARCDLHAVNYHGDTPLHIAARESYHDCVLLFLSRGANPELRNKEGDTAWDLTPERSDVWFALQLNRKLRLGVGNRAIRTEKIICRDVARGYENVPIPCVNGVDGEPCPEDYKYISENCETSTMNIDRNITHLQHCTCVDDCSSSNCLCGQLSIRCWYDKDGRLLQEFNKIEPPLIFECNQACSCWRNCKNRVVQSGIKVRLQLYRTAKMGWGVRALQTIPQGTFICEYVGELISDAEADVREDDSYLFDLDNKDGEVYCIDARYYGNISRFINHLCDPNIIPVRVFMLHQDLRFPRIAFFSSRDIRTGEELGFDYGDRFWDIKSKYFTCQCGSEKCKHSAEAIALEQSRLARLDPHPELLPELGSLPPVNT", "experiment": "Inhibition of G9A (unknown origin) at 1 to 50 uM by scintillation proximity assay"}, "[4]": {"molecular_target": "Histone-lysine N-methyltransferase SETD7 (Homo sapiens) (UniProt Q8WTS6)", "experiment": "Inhibition of SETD7 (unknown origin) at 1 to 50 uM by scintillation proximity assay"}, "[5]": {"molecular_target": "N-lysine methyltransferase KMT5A (Homo sapiens) (UniProt Q9NQR1)", "experiment": "Inhibition of SETD8 (unknown origin) at 1 to 50 uM by scintillation proximity assay"}, "[6]": {"molecular_target": "Protein arginine N-methyltransferase 1 (Homo sapiens) (UniProt Q99873)", "sequence (Q99873 whole entry, looked up)": "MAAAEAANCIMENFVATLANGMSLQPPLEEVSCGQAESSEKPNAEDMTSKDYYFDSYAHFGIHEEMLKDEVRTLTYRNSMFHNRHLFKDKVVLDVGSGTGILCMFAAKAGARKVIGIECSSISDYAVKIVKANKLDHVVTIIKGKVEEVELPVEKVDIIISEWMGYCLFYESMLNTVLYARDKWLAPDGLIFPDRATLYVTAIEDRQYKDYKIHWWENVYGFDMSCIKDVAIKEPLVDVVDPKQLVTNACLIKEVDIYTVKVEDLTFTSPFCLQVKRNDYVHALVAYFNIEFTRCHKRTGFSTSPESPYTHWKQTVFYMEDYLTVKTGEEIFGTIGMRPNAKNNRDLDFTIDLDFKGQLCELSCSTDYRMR", "experiment": "Inhibition of PRMT1 (unknown origin) at 1 to 50 uM by scintillation proximity assay"}, "[7]": {"molecular_target": "Protein arginine N-methyltransferase 8 (Homo sapiens) (UniProt Q9NR22)", "sequence (Q9NR22 2-394 limits assumed)": "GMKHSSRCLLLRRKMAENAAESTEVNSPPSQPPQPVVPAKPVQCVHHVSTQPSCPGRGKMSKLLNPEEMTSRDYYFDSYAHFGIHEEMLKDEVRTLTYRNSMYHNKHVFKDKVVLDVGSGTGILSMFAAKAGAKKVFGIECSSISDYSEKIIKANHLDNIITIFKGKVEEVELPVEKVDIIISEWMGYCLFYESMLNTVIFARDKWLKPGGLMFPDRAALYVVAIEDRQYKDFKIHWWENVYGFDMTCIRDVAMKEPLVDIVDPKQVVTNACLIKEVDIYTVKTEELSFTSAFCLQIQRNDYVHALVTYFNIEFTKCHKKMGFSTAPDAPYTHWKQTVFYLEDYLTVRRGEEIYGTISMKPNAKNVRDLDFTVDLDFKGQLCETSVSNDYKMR", "experiment": "Inhibition of PRMT8 (unknown origin) at 1 to 50 uM by scintillation proximity assay"}, "[8]": {"molecular_target": "Histone-lysine N-methyltransferase SETD2 (Homo sapiens) (UniProt Q9BYW2)", "experiment": "Inhibition of SETD2 (unknown origin) at 1 to 50 uM by scintillation proximity assay"}, "[9]": {"molecular_target": "Histone-lysine N-methyltransferase EZH2 (Homo sapiens) (UniProt Q15910)", "experiment": "Inhibition of EZH2 (unknown origin) at 1 to 50 uM by scintillation proximity assay"}, "[10]": {"molecular_target": "Histone-lysine N-methyltransferase KMT5B (Homo sapiens) (UniProt Q4FZB7)", "sequence (Q4FZB7 whole entry, looked up)": "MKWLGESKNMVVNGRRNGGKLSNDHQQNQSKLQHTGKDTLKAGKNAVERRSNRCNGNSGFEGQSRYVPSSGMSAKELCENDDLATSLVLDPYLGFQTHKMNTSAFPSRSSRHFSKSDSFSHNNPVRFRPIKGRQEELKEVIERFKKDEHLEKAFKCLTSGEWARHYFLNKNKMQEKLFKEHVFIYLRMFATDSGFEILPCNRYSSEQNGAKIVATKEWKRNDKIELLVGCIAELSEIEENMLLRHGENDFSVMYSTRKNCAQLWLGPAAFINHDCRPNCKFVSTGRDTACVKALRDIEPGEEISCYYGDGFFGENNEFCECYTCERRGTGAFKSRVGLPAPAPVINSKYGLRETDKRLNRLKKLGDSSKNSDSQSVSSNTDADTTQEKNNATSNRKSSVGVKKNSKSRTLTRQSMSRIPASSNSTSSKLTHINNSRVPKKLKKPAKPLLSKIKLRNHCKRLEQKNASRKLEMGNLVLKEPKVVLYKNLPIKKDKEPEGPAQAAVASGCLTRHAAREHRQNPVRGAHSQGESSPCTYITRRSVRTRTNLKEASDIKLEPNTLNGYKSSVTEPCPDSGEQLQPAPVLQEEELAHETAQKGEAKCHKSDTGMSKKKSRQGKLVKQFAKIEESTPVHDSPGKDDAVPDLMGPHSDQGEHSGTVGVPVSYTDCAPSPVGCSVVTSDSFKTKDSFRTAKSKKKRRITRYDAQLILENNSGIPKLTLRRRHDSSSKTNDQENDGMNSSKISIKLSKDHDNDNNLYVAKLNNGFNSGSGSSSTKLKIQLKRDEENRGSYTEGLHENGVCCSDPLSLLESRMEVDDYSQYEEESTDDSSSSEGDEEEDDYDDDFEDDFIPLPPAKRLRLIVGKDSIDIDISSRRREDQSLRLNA", "experiment": "Inhibition of SUV420H1 (unknown origin) at 1 to 50 uM by scintillation proximity assay"}, "[11]": {"molecular_target": "RNA 5'-monophosphate methyltransferase (Homo sapiens) (UniProt Q7Z5W3)", "sequence (Q7Z5W3 whole entry)": "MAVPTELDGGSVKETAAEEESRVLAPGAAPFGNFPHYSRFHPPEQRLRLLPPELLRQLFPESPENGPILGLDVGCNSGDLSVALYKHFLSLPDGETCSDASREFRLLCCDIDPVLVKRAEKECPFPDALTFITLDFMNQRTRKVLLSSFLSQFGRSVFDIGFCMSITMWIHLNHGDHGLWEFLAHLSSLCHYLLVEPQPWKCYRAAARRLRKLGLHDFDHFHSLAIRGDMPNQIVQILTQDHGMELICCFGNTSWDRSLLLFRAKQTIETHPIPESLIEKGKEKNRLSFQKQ", "experiment": "Inhibition of BCDIN3D (unknown origin) at 1 to 50 uM by scintillation proximity assay"}, "[12]": {"molecular_target": "DNA (cytosine-5)-methyltransferase 1 (Homo sapiens) (UniProt P26358)", "experiment": "Inhibition of DNMT1 (unknown origin) at 1 to 50 uM by scintillation proximity assay"}, "[13]": {"molecular_target": "DNMT3A2/3L complex (Homo sapiens) (UniProt Q9Y6K1+Q9UJW3)", "experiment": "Inhibition of DNMT3A/3L (unknown origin) at 1 to 50 uM by TCA precipitation assay", "type": "protein-complex assay"}, "[14]": {"molecular_target": "Histone-lysine N-methyltransferase ASH1L (Homo sapiens) (UniProt Q9NR48)", "experiment": "Inhibition of ASH1L (unknown origin) at 1 to 50 uM by TCA precipitation assay"}, "[15]": {"molecular_target": "Histone-lysine N-methyltransferase, H3 lysine-36 specific (Homo sapiens) (UniProt Q96L73)", "experiment": "Inhibition of NSD1 (unknown origin) at 1 to 50 uM by TCA precipitation assay"}, "[16]": {"molecular_target": "Histone-lysine N-methyltransferase NSD2 (Homo sapiens) (UniProt O96028)", "sequence (O96028 whole entry)": "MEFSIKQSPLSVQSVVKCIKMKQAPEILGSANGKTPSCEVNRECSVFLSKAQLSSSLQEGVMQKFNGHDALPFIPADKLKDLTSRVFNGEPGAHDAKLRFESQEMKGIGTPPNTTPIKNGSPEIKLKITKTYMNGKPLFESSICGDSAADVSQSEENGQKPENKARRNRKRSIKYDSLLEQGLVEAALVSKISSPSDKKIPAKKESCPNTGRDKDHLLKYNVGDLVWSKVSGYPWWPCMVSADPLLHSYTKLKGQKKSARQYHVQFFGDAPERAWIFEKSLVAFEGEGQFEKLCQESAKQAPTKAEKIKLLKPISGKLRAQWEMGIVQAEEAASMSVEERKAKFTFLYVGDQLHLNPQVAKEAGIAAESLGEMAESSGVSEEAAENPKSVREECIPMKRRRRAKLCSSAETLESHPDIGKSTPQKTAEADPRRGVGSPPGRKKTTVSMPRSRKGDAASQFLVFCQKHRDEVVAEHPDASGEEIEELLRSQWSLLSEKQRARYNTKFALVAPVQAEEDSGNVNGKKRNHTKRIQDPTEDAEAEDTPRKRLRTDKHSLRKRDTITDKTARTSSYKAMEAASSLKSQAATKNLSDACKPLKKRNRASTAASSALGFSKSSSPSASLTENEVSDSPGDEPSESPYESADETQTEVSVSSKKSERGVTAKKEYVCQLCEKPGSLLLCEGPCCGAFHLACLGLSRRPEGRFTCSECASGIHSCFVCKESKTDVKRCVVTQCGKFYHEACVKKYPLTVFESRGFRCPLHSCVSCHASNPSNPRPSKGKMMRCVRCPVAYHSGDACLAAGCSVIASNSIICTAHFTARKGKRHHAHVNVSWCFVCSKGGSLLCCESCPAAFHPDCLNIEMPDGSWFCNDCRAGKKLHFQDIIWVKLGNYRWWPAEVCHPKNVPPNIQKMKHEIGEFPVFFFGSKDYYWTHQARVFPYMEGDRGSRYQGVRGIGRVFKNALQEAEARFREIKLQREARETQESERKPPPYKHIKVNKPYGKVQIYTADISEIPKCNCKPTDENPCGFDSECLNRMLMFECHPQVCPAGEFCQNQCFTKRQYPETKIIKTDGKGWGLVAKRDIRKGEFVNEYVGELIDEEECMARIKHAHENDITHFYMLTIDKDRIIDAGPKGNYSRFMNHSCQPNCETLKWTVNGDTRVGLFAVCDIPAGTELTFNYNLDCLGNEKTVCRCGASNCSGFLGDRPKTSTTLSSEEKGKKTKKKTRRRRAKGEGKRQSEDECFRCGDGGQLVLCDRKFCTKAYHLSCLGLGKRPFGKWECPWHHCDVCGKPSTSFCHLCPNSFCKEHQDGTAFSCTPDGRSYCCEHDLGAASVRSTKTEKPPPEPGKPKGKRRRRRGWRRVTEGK", "experiment": "Inhibition of NSD2 (unknown origin) at 1 to 50 uM by TCA precipitation assay"}, "[17]": {"molecular_target": "Histone-lysine N-methyltransferase NSD3 (Homo sapiens) (UniProt Q9BZ95)", "experiment": "Inhibition of NSD3 (unknown origin) at 1 to 50 uM by TCA precipitation assay"}, "[18]": {"molecular_target": "Protein N-lysine methyltransferase METTL21D (Homo sapiens) (UniProt Q9H867)", "sequence (Q9H867 whole entry)": "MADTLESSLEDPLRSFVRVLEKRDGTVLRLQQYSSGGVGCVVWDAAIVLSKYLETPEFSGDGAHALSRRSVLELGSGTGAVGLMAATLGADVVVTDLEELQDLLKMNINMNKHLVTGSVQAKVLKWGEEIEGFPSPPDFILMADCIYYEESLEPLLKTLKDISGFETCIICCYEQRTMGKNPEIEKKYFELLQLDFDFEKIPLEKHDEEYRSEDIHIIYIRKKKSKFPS", "experiment": "Inhibition of METTL21D (unknown origin) at 1 to 50 uM by TCA precipitation assay"}, "[19]": {"experiment": "Effect on p53 protein levels in HEK293T cells by Western blot analysis", "type": "ADME, cell-based", "conditions": "human, hek-293t"}, "[20]": {"test_system": "MDA-MB-231", "experiment": "Effect on AHNAK protein levels in human MDA-MB-231 cells at 6.3 to 2000 nM by Western blot analysis", "type": "ADME, cell-based", "conditions": "mda-mb-231, 2 µM", "method_in_brief": "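MDA-MB231 cells overexpressing SMYD2 treated with inhibitor over a concentration series; Western blot probed for AHNAK methylation (SY46 antibody) and total AHNAK protein.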"}, "[21]": {"test_system": "U2OS", "experiment": "Potentiation of doxorubicin-induced apoptosis in human U2OS cells assessed as caspase 3/7 activation up to 20 uM after 2 days by […]", "type": "functional, cell-based"}, "[22]": {"test_system": "A2780", "experiment": "Induction of apoptosis in human A2780 cells assessed as caspase 3/7 activation up to 20 uM after 2 days by […]", "type": "functional, cell-based"}, "[23]": {"test_system": "A2780", "experiment": "Potentiation of doxorubicin-induced apoptosis in human A2780 cells assessed as caspase 3/7 activation up to 20 uM after 2 days by […]", "type": "functional, cell-based"}, "[24]": {"test_system": "Mus musculus", "experiment": "In vivo inhibition of SMYD2 expressed in human KYSE-150 cells xenografted in BALB/c nude mouse assessed as suppression of AHNAK methylation at 10 mg/kg, po administered qd for 3 days by dot-blot analysis relative to untreated control", "type": "functional", "method_in_brief": "as §1"}, "[25]": {"test_system": "Mus musculus", "experiment": "Time>IC50 for cellular methylation in BALB/c mouse at 10 mg/kg, po qd", "method_in_brief": "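Mice were dosed orally once daily at 10–100 mg/kg. Time at steady state with unbound exposure covering the cellular In-Cell Western AHNAK methylation IC50 was estimated.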"}, "[26]": {"test_system": "KYSE-150", "experiment": "Antitumor activity against human KYSE-150 cells xenografted in BALB/c mouse assessed as reduction in tumor weight at 10 mg/kg, iv administered once at day 4 relative to control", "type": "functional, organism-based", "method_in_brief": "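Mice carrying subcutaneous KYSE-150 xenografts; dosing began day 4 after inoculation. Arms: vehicle (Solutol/ethanol/water 1:1:8 iv qd, plus saline iv once at day 4), inhibitor 500 mg/kg po qd, doxorubicin 10 mg/kg iv once at day 4, or the combination. Tumor area tracked (mean ± SEM); final tumor weight gives T/C; Dunn's method versus vehicle.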"}, "[27]": {"test_system": "Mus musculus", "experiment": "In vivo inhibition of SMYD2 expressed in human KYSE-150 cells xenografted in BALB/c nude mouse assessed as suppression of AHNAK methylation at 70 mg/kg, po administered qd for 3 days by dot-blot analysis relative to untreated control", "type": "functional", "method_in_brief": "as §1"}, "[28]": {"test_system": "Mus musculus", "experiment": "Toxicity in human KYSE-150 cells xenografted BALB/c mouse assessed as body weight loss at 500 mg/kg, po administered qd in presence of doxorubicin relative to control", "type": "organism-based", "conditions": "in vivo", "method_in_brief": "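Mice bore subcutaneous KYSE-150-derived tumor xenografts; dosing began day 4 after inoculation. Groups: vehicle (Solutol/ethanol/water 1:1:8 iv qd plus saline iv at day 4); compound 500 mg/kg po qd; doxorubicin 10 mg/kg iv once at day 4; combination. Treatment-related body weight loss was recorded.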"}, "[29]": {"molecular_target": "N-lysine methyltransferase SMYD2 (Homo sapiens, UniProt Q9NRG4)", "conditions": "KYSE-150, 0.5 to 10 uM"}},
  "note": "Calls of active or inactive are those of the source. No cut-off for these calls is given here.",
  "data": [
    {"smiles": "CCN(C(=O)CO)[C@H]1CN(/C(=N\\C#N)Nc2cccc(OC(F)F)c2)N=C1c1ccc(Cl)c(Cl)c1", "values": [
      {"measurement": "CLH", "setting": "[1]", "value": 41.7, "unit": "mL/min/kg"},
      {"measurement": "inhibition", "setting": "[2]", "value": "Active"},
      {"measurement": "inhibition", "setting": "[3]", "value": "inactive"},
      {"measurement": "inhibition", "setting": "[4]", "value": "inactive"},
      {"measurement": "inhibition", "setting": "[5]", "value": "inactive"},
      {"measurement": "inhibition", "setting": "[6]", "value": "inactive"},
      {"measurement": "inhibition", "setting": "[7]", "value": "inactive"},
      {"measurement": "inhibition", "setting": "[8]", "value": "inactive"},
      {"measurement": "inhibition", "setting": "[9]", "value": "inactive"},
      {"measurement": "inhibition", "setting": "[10]", "value": "inactive"},
      {"measurement": "inhibition", "setting": "[11]", "value": "inactive"},
      {"measurement": "inhibition", "setting": "[12]", "value": "inactive"},
      {"measurement": "inhibition", "setting": "[13]", "value": "inactive"},
      {"measurement": "inhibition", "setting": "[14]", "value": "inactive"},
      {"measurement": "inhibition", "setting": "[15]", "value": "inactive"},
      {"measurement": "inhibition", "setting": "[16]", "value": "inactive"},
      {"measurement": "inhibition", "setting": "[17]", "value": "inactive"},
      {"measurement": "inhibition", "setting": "[18]", "value": "inactive"},
      {"measurement": "Activity", "setting": "[19]", "value": "Non-toxic"},
      {"measurement": "Activity", "setting": "[20]", "value": "Non-toxic"},
      {"measurement": "Activity", "setting": "[21]", "value": "Active"},
      {"measurement": "Activity", "setting": "[22]", "value": "inactive"},
      {"measurement": "Activity", "setting": "[23]", "value": "Active"},
      {"measurement": "T/C", "setting": "[24]", "value": 1},
      {"measurement": "Time", "setting": "[25]", "value": 9, "unit": "h"},
      {"measurement": "Activity", "setting": "[26]", "value": "Active"},
      {"measurement": "T/C", "setting": "[27]", "value": 0.73},
      {"measurement": "Activity", "setting": "[28]", "value": "Non-toxic"},
      {"measurement": "inhibition", "setting": "[29]", "value": "Active"}
    ]}
  ]
}
